Wee1 degr inh: Wee1 degradation inhibitors, primary screen, cell-based, HeLa, Wee1K328M-luciferase, luminescence; HeLa Luc-Wee1K328M stability; 100% = proteasome inhibitor MG132 effect; reporter increase, % at 5 µM; Wee1-like protein kinase (Homo sapiens), P30291; 220,000 compounds, 1.2% hits;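 active means activation above the mean of all tested compounds plus 3 SD, set per screening run, cut at about 8.8% in these data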;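 further: cells exposed to compound for 20 h before luminescence read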
NPY-Y2 antag: NPY-Y2 receptor antagonists, primary screen, cell-based. NPY-Y2 expressing cells, antagonist mode. inhibition, % at 2.7 µM. 140,000 compounds, 0.99% hits. AID 793, 2007; in the data active means inhibition above about 17%
Target sequence (P49146 whole entry, looked up): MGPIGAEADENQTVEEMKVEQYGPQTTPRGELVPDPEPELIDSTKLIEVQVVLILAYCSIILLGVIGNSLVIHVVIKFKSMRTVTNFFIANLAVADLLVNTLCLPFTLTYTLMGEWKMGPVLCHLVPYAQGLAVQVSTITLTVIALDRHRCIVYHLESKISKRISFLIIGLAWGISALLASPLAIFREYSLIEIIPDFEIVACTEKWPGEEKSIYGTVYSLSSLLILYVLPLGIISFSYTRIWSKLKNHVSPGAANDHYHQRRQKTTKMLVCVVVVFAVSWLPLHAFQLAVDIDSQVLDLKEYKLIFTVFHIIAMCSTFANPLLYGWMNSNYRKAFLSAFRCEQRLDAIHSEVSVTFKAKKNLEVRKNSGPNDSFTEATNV
NPY-Y2 PAM-ag: NPY-Y2 potentiators or agonists, primary screen, cell-based; Neuropeptide Y receptor type 2 (Homo sapiens), P49146; cells expressing NPY-Y2, potentiator/agonist read-out; activation, % at 3.6 µM; 220,000 compounds, 0.45% hits; AID 1359, 2008; in the data active means activation above about 27%;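 further: cells stimulated with NPY near EC25 plus isoproterenol at EC100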
NPY-Y1 PAM-ag: NPY-Y1 receptor potentiators or agonists, primary screen, cell-based; Neuropeptide Y receptor type 1 (Homo sapiens), P25929; NPY-Y1 expressing cells, potentiator/agonist activation; activation, % at 3.6 µM; 220,000 compounds, 0.37% hits; AID 1304, 2008; in the data active means activation above about 33%, passing the limit was not always enough;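 further: cells stimulated with NPY at EC10 then isoproterenol at EC100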
Target sequence (P25929 whole entry, looked up): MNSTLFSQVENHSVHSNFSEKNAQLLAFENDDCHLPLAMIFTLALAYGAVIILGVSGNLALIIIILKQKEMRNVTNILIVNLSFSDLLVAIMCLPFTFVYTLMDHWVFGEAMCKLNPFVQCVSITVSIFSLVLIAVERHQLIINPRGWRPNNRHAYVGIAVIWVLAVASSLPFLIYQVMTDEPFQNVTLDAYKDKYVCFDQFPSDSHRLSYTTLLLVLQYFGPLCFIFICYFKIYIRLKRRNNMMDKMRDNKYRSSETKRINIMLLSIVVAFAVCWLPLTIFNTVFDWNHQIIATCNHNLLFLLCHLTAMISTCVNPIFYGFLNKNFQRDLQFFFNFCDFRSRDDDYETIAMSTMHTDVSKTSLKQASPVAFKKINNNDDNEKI
NPY-Y1 antag: NPY-Y1 receptor antagonists, primary screen, cell-based; inhibition, % at 3.6 µM; AID 1040, 2008; HEK293-CNG Y1 cells, membrane potential fluorescence; NPY at EC95, then isoproterenol; 200,000 compounds, 1% hits;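 active means inhibition above the campaign mean inhibition of all tested compounds plus 3 SD, cut at about 20% in these data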
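Assay system: HEK293 cells with Y1 receptor plus CNG channel | Probe or stimulus: NPY (25 nM), isoproterenol (1 µM), Ro 20-1724 (25 µM) | Timing: Compound incubation 1 h at room temperature, readout 45 min post-stimulation | Measured by: Membrane-potential fluorescent dye readout | Benchmarks: High control isoproterenol alone, low control NPY with isoproterenol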
Hsp70 act: Hsp70 transcriptional activators, primary screen, cell-based, HeLa, Hsp70 promoter luciferase, luminescence, 10 µM | HeLa Hsp70 promoter luciferase reporter; scaled: vehicle 0, proteasome-inhibitor control 100% | 200,000 compounds, 0.04% hits | activation, % at 10 µM;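 active means activation above the mean across all tested compounds plus 3 SD, cutoff set per campaign, cut at about 5.5% in these data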
Each line names hits and unclear results; the compound was inactive in the other large screens. Rows were chosen to be rich in hits. Some 3% of all compounds tested hit in one or more screens of this group.

CC(C)(C)NC(=O)c1ccc2c(c1)CCO2	none (no result: NPY-Y2 antag, NPY-Y1 antag, Hsp70 act)
O=C1c2ccccc2C(=O)N1CNc1ccccc1	Wee1 degr inh 14.5
CC1=NN(C(=O)COc2cc(C)ccc2C(C)C)C(O)(c2ccccc2)C1 (stereo not given)	Wee1 degr inh 11 (no result: NPY-Y2 antag, NPY-Y1 antag, Hsp70 act)
Cc1ccc(C)c2[nH]c(=O)c(CN(Cc3nnnn3C3CCCCC3)CC3CCCO3)cc12 (stereo not given)	Wee1 degr inh 9.8
COc1cc(OC)c(N(C)S(=O)(=O)c2cccc(C(=O)Nc3nnc(C4CC4)s3)c2)cc1Cl	NPY-Y2 PAM-ag 56.2, NPY-Y1 PAM-ag 70.8 (no result: NPY-Y2 antag, NPY-Y1 antag, Hsp70 act)
C/C(=N\OCC(=O)Nc1ccccc1Br)c1cccs1	none (no result: NPY-Y2 antag)
COC(=O)N(NC(=O)C(O)(c1ccccc1)c1ccccc1)c1ccc(C)cc1	NPY-Y2 antag 20.9, NPY-Y1 antag 30.9
COC(=O)c1ccccc1NC(=O)C1CCCC1	none
O=C(c1ccccc1)c1ccc(Oc2ncccn2)cc1	none
Cc1cc(C)nc(SCc2cnc(C)nc2N)n1	none (no result: NPY-Y2 antag)
COC(=O)COc1ccc(/C=N/NC(=O)c2ccc(N(Cc3ccccc3)S(C)(=O)=O)cc2)cc1	NPY-Y2 PAM-ag 30.8, NPY-Y1 PAM-ag 60.9
O=C(c1cc(-c2ccccc2O)on1)N1CCc2ccccc2C1	none
CCOc1ccc(/C(O)=C2/C(=O)C(=O)N(CCCn3ccnc3)C2c2cccs2)cc1Cl (stereo not given)	Wee1 degr inh 10
Cc1ccc(/C=N/NC(=O)NC23CC4CC(CC(C4)C2)C3)o1	Wee1 degr inh 10 (no result: NPY-Y2 antag, NPY-Y1 antag, Hsp70 act)
CCOC(=O)C1(CCOc2ccccc2)CCN(Cc2ccc3c(c2)OCCO3)CC1	NPY-Y1 antag 21 (no result: NPY-Y2 antag)
CCOc1ccc(-n2nc(C(=O)N3CCN(CC)CC3)c3ccccc3c2=O)cc1	Wee1 degr inh 9.6
Cc1ccc(C)c2c(N)c3c(nc12)CCCCC3 (tested in a mixture with another compound)	none (no result: NPY-Y2 antag)
COc1cc(C(F)(F)F)c(C(=O)NCc2cccc(Cl)c2)cn1	none (no result: NPY-Y2 antag, NPY-Y1 antag, Hsp70 act)
COC(=O)[C@@]1(Cc2ccc(F)cc2)[C@H]2c3cc(C(=O)N(C)C)n(Cc4ccccc4)c3C[C@H]2CN1C(=O)c1ccccc1	NPY-Y2 antag 21, NPY-Y1 antag 32
CC1=C(C(=O)OCC(C)C)C(c2ccsc2)C2=C(CCCC2=O)N1 (stereo not given)	none
CCOC(=O)c1ccccc1NC(=S)N1CCN(C2CCCCC2)CC1	none (no result: NPY-Y2 antag)
Cc1cccc(COc2ncnc3nc[nH]c23)c1	none
Cc1ccc(CNC(=O)/C=C/c2ccc(S(=O)(=O)N3CCOCC3)cc2)cc1	none
O=C(Cc1cccs1)N/N=C/c1ccccc1	none (no result: NPY-Y2 antag, NPY-Y1 antag, Hsp70 act)
COCCNc1oc(-c2ccc(F)cc2)nc1C#N	none
O=C(Nc1ccccc1)OCc1cnc(Cl)s1	none (no result: NPY-Y2 antag)
CCN(CC)c1ccc(C2=NNC(=O)CC2C)cc1[N+](=O)[O-] (stereo not given)	NPY-Y2 antag 71, NPY-Y1 antag 64
Cc1ccc(O)c(CP(=O)(c2ccccc2)c2ccccc2)c1	Wee1 degr inh 9.4
CN=C(C)/C(C(=O)OC)=C(/O)c1ccc(Cl)cc1Cl	none (no result: NPY-Y2 antag, NPY-Y1 antag, Hsp70 act)
CCOC(=O)c1c(C)n(-c2ccc(OC)cc2)c2ccc(O)c(CN(C)C)c12	none (no result: NPY-Y2 antag, NPY-Y1 antag, Hsp70 act)
COCCN1Cc2cccc(C(=O)NC(C)CCc3ccco3)c2C1=O (stereo not given)	none (no result: NPY-Y2 antag)
[O-][n+]1ccccc1SC/C=C/c1ccccc1	Wee1 degr inh 10 (no result: NPY-Y2 antag)
O=C(N/N=C/c1ccc([N+](=O)[O-])o1)c1cc2ccccc2o1	none (no result: NPY-Y2 antag, NPY-Y1 antag, Hsp70 act)
O=C(N/N=C/c1coc2ccccc2c1=O)c1cn(-c2ccccc2)nc1-c1ccccc1	Wee1 degr inh 10.0
Cc1cc(=O)oc(C)c1C(=O)NC1CCCCCCC1	none (no result: NPY-Y2 antag)
CCOc1ccc(NS(=O)(=O)c2ccc3[nH]cc(C(=O)N(CC)CC)c(=O)c3c2)cc1	Wee1 degr inh 17
CC12CCC(c3c(CO)nn(-c4ccccc4)c31)C2(C)C (stereo not given)	Wee1 degr inh 10.3
NC(=O)c1cccn1Cc1cccc(Cl)c1	NPY-Y2 PAM-ag 33, NPY-Y1 PAM-ag 95
O=C(O)CCNC(=O)CCCn1nnc2ccccc2c1=O	Wee1 degr inh 9.5 (no result: NPY-Y2 antag, NPY-Y1 antag, Hsp70 act)
Cc1noc(C)c1COc1ccc(CC(=O)NCc2ccccc2)cc1	Wee1 degr inh 9.3 (no result: NPY-Y2 antag)
N#CC(C#N)=c1ccc2c(c1)N1C3=C(CCCC3)CC3CCCCC31N=2 (stereo not given)	none
Cc1cccc(CSC2=NCCN2C(=O)c2ccc(S(=O)(=O)N(C)C)cc2)c1	none (no result: NPY-Y2 antag)
Cc1nc2ccc(N=NC3=C(O)CC(C)(C)CC3=O)cc2s1	none
COC(=O)c1cc(OC)c(OC)cc1NC(=O)c1c(C)noc1C	none
Cc1nc(N2CCOCC2)nc(Oc2ccccc2)c1[N+](=O)[O-]	Wee1 degr inh 9.2 (no result: NPY-Y2 antag, NPY-Y1 antag, Hsp70 act)
O=[N+]([O-])c1ccc(/C=N/Nc2ccc3ccccc3c2)o1	NPY-Y2 PAM-ag 66, NPY-Y1 PAM-ag 76
COc1cccc(-n2nc(C(=O)Nc3ccc4c(c3)OCO4)c3ccccc3c2=O)c1	none
CC(C)n1cc(CN2CCCC(CO)(Cc3cccc(Cl)c3)C2)cn1 (stereo not given)	Wee1 degr inh 10 (no result: NPY-Y2 antag)
Cc1cc(C)cc(C(=O)Nc2ccc3[nH]c(=O)[nH]c3c2)c1	none (no result: NPY-Y2 antag)
OCCC1CN(Cc2cccc3nccnc23)CCN1Cc1ccc(F)c(F)c1 (stereo not given)	none (no result: NPY-Y2 antag)
CCOC(=O)[C@@H]1C(c2c(OC)cc(OC)cc2OC)=NO[C@@H]1C(=O)OCC	NPY-Y2 PAM-ag 32.8, NPY-Y1 PAM-ag 69.5
C=C(C)c1cccc(C(C)(C)NC(=O)N(Cc2ccccc2)Cc2ccco2)c1	Wee1 degr inh 16, NPY-Y2 antag 28
Cc1cc(=O)[nH]c(SCc2cccc3cccnc23)n1	Wee1 degr inh 11 (no result: NPY-Y2 antag)
COCc1cc(=O)[nH]c(Nc2nc3ccc(C)cc3o2)n1	Wee1 degr inh 8.9
CCOc1ccc(-c2cc(C(=O)Nc3ccc4c(c3)OCCO4)c3ccccc3n2)cc1	NPY-Y1 antag 27.4
CC(C)C1N=C(c2ccc3c(c2)OCO3)CC(c2ccccc2O)N1 (stereo not given)	Wee1 degr inh 9.4
O=C(N/N=C/c1cccnc1)C(=O)N1CCCCCC1	none (no result: NPY-Y2 antag, NPY-Y1 antag, Hsp70 act)

Compound activity (PubChem BioAssay)
